NR2E3 ag-1 – agonists of human NR2E3 nuclear receptor | AID 602229 | 360,000 tested, 0.35% active | inhibition of corepressor binding, % at 3.98 µM | CHO-S Gal4-NCOR/VP16-NR2E3 two-hybrid, luciferase;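 active = inhibition above the mean of all tested compounds plus 3 SD, cut at about 70% in these data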;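 also: 0% = DMSO with NR2E3 transfected cells and 100% = cells lacking NR2E3 construct; higher means lower luciferase signal from less NR2E3 corepressor binding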
Target sequence (Q9Y5X4 whole entry, looked up, the tested form may be a part): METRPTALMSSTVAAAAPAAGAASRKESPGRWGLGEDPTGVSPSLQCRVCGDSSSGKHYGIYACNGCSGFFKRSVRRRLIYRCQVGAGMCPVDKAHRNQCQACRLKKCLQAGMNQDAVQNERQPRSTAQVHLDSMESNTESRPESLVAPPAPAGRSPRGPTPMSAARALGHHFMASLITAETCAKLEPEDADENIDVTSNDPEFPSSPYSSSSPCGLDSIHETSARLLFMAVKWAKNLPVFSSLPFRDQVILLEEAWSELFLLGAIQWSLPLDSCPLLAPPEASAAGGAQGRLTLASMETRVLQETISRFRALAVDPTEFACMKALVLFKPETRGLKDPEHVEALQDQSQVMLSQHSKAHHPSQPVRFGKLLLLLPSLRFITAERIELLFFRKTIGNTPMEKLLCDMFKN
Rev-erbA mod – modulates human Rev-erb alpha binding to DNA | 370,000 tested, 0.79% active | activity, % at 10 µM | Rev-erbα–FITC-DNA binding, fluorescence polarization, 90 min | P20393;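 active = activity above about 14%, limit read from the data; passing the limit was not always enough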;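 also: 0% = DMSO wells with 35 nM protein and 100% = DMSO wells with 750 nM protein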
MC4R ag barr – agonists of human melanocortin 4 receptor (MC4R) beta-arrestin; P32245; U2OS MC4R beta-arrestin complementation, luminescence; percent of melanotan II response, DMSO zero; activation, % at 8.9 µM; 360,000 tested, 0.98% active; AID 540308;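 active = activation above a per-plate cutoff, the mean activation of sample wells on that plate plus 3 SD, cut at about 8% in these data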
MC4R antagonist – blocks human MC4R cAMP signaling. P32245. MC4R-expressing cells, MTII-stimulated cAMP, LANCE TR-FRET. inhibition, % at 6.5 µM. 360,000 tested, 0.48% active. AID 540295;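 active = inhibition above its plate's cutoff, the mean of tested wells on that plate plus 3 SD, cut at about 29% in these data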;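 also: 0% = Melanotan II alone and 100% = Melanotan II plus saturating MCL0020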
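Material: U2OS-MC4R stable cell line | Reagent: Melanotan II challenge after compound preincubation | Doses: One concentration, 6.5 µM nominal | Incubation: 30-min compound preincubation, 1-h Melanotan II challenge, 1-h detection, room temperature | Signal: TR-FRET cAMP assay | Replicates: One well per compound, no replicates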
NR2E3 ag-2 – NR2E3 (human) agonism. Q9Y5X4. 320,000 tested, 0.12% active. inhibition of corepressor binding, % at 4.78 µM. GST-NR2E3/biotin-RetCOR TR-FRET, 1536-well. AID 2300;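 active = percent inhibition above the cutoff of mean plus 3 SD of all tested compounds, set per screening campaign, cut at about 20% in these data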;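 also: 0% = DMSO wells and 100% = biotin wells as full block of FRET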
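Test system – NR2E3–RetCOR corepressor complex · Quantity – NR2E3 fusion 1.35 nM · Buffer or medium – Tris pH 7.5 · Incubation – Compound–protein incubation for 5 h at 4 °C · Technique – TR-FRET, Eu(K)-anti-GST donor, streptavidin-D2 acceptor, ex 340, em 617/671 nm · Evaluation – percent inhibition of 671/617 nm emission ratio versus biotin and DMSO controls · Plate – 1536-well format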
PG9 Ab binder – binds the HIV-1 gp120 antibody PG9 | 360,000 tested, 0.43% active | TR-FRET gp120-PG9 antibody binding | inhibition, % at 6.7 µM; in the data active = inhibition above about 8.5%
An asterisk follows results filed as active; x = no result shown. Hits are enriched below; roughly 2.7% of the tested compounds scored in any of these assays.

SMILES	NR2E3 ag-1	Rev-erbA mod	MC4R ag barr	MC4R antagonist	NR2E3 ag-2	PG9 Ab binder
CC(OC(=O)c1cccc(-n2cnnn2)c1)c1nc2ccccc2c(=O)[nH]1 (centres undefined)	11	8	0	3	3	-1
CCc1ccc(CN(C)C(=O)c2cc(COc3c(F)cccc3F)on2)cc1	-24	-1	0	7	2	-1
CN(c1ccccc1)S(=O)(=O)c1ccc(NC(=O)c2ccc(-c3ccccc3)cc2)cc1	82*	10	6	18	3	0
COc1cccc(CN(C)C(=O)CCN=C2NS(=O)(=O)c3ccccc32)c1OC	-9	0	-1	11	2	0
C=CCNC(=S)N/N=C/c1ccccc1OCCOc1ccccc1	-4	1	8.9*	0	-1	-2
COc1ccc(-c2csc(NC(=S)NC(=O)/C=C/c3ccco3)n2)cc1OC	-29	-25	9.1*	-20	4	1
COCCCNC(=O)c1cccn2c(=O)c3cc4ccccc4cc3nc12	0	4	9.1*	-12	3	-6
COc1ccc(S(=O)(=O)Nc2cccc(S(=O)(=O)N3CCCCCC3)c2)cc1	2	-1	3	3	-4	1
O=c1[nH]c2ccccc2c2ccc(Cl)cc12	29	4	8.5*	-6	x	0
COc1cc(C2C(C#N)=C(N)N(c3sc4c(c3C#N)CCCC4)C3=C2C(=O)CC(C)(C)C3)cc(OC)c1OC (centres undefined)	-14	x	-1	20	0	x
N/C(=N\OC(=O)C(c1ccccc1)c1ccccc1)c1cccnc1	13	4	0	5	2	x
N#Cc1cnn2c(=O)[nH]cnc12	20	7	-1	18	x	-1
COc1ccc(CCNC(=O)c2cc(-c3ccccc3)on2)cc1OC	-8	-8	9.5*	14	3	-1
Cc1cccc(OCCCC(=O)Nc2ccc(N3CCCCC3)cc2)c1	-11	1	11*	5	2	-4
Cc1ccc(C)n1Cc1ccc(C(=O)O)cc1	-38	x	-2	0	34*	x
O=C(NCCO)Nc1ccc2nc(-c3ccco3)c(-c3ccco3)nc2c1	x	x	x	x	46*	x
CN(C)c1ccc(/C=N/NC(=O)c2nnn(-c3nonc3N)c2CN(C)c2ccccc2)cc1	-6	-6	8.5*	11	4	-2
CC(C)(C)c1ccc(C(=O)Cn2nc(C(=O)O)c3ccccc3c2=O)cc1	-17	3	8.7*	1	2	-2
CC1C(=O)CC(c2ccccc2)N(C)C1c1ccccc1 (centres undefined)	28	1	9.1*	5	-1	0
c1ccc(OCCOCCOc2ccccc2)cc1	-19	-11	0	-6	x	1
CC(=O)c1c(C)[nH]c(C(=O)COc2cc(C)cc(C)c2)c1C	15	0	4	4	1	4
COc1cc(C=C2C(=O)c3ccccc3C2=O)cc(OC)c1OC	-54	4	-1	6	-2	0
Cc1cc(Cl)ccc1Oc1cccc(C(=O)/C(C#N)=C/N(C)C)c1	-36	2	-2	6	2	1
O=C(C(=O)N1CCC(CNS(=O)(=O)c2ccc(C(F)(F)F)cc2)CC1)c1cc2ccccc2o1	x	-6	x	x	x	-1
O=c1cc(C(F)(F)F)[nH]c2c(C(F)(F)F)cccc12	101*	x	-1	6	4	x
SMILES	NR2E3 ag-1	Rev-erbA mod	MC4R ag barr	MC4R antagonist	NR2E3 ag-2	PG9 Ab binder
Cc1cccc(CCNC(=O)CC2C(=O)NCCN2Cc2ccc(F)c(F)c2)n1 (centres undefined)	4	-1	1	0	0	0
CCOc1ccc(-c2nnc(SCC(=O)Nc3ccc4c(c3)c3ccccc3n4CC)n2N)cc1	-8	-7	30*	-6	0	8
Cc1ccc(NC(=O)c2sc(N)nc2-c2ccccc2)cc1C	-6	1	0	2	-1	-2
C/C(=N\O)C1/C(=N/O)CC2C1C2(C)C (centres undefined)	-26	-2	-2	10	-1	3
COc1ccc(/C=C/C(=O)NC(=S)NCCc2ccc(OC)c(OC)c2)cc1	-40	5	17*	-9	3	0
O=C1C=CC(=O)N1c1ccc2c(c1)Cc1cc(F)ccc1-2	-33	0	0	32*	x	3
COc1cccc(-c2ccc(-c3noc(-c4cccs4)n3)c(OC)n2)c1	-33	12	0	0	3	0
COc1ccc(-c2csc3nc[nH]c(=O)c23)cc1	11	-8	-2	-1	2	-2
Cc1ccc(NC(=O)CC2S/C(=N/c3nccs3)N(C)C2=O)cc1C (centres undefined)	3	1	8.6*	-2	-2	1
CN(C)c1ccc(C=c2c3ccccc3n3c2c2ccccc2[n+]3C)cc1	27	-34	14*	4	x	-32
Cc1ccc(NC(=O)C(=O)NCCOc2ccc(Cl)cc2)c(C)c1	1	-6	8.8*	-2	-3	-2
Fc1cccc(/C=N/Nc2ccc(Cl)nn2)c1	-40	3	12*	-2	0	-2
O=C(O)C1c2ccccc2Cc2ccccc21	16	-3	-1	-4	x	-3
Cc1ccc(S(=O)(=O)N/N=C/c2ccc(OC3CSC3)cc2)cc1	-18	0	9.5*	-3	1	0
O=C(CCCOc1ccccc1)Nc1ccc(Br)cc1	3	-4	8.6*	6	2	-2
COc1ccc(CC(=O)Oc2ccc(Br)cc2F)cc1S(=O)(=O)N1CCOCC1	-14	-2	-2	17	-3	-2
Cc1cccc(C)c1NC(=O)C1(C)CCC(=O)N1CCOc1ccccc1 (centres undefined)	2	-1	x	x	x	2
Cc1nc2c(c(=O)c3ccccc3n2C)c(=O)n1-c1ccc(F)cc1	-23	-5	1	19	3	0
C#CCOCCOCCOCCNc1nc(N2CCN(C(=O)CCCCCCCCCCNC(=O)[C@H](CCCCN)n3cc(CCO)nn3)CC2)nc(N2CCN(C(=O)CCCCCCCCCCNC(=O)[C@H](CCCN=C(N)N)n3cc(C[C@@H](C)CC)nn3)CC2)n1	-20	x	-2	78*	-3	x

From PubChem
